The record followed here is ChEMBL document CHEMBL4334447, “Discovery of 4-Aminoquinoline-3-carboxamide Derivatives as Potent Reversible Bruton's Tyrosine Kinase Inhibitors for the Treatment of Rheumatoid Arthritis” (J Med Chem, 2019).

≈ marks a conversion by molar mass, not a printed value.

For series [1], the target named is T1, Tyrosine-protein kinase BTK (Homo sapiens, UniProt Q06187). The series is described as follows: Reversible inhibition of sodium orthovanadate-stimulated BTK autophosphorylation at Tyr223 residues in human Ramos cells preincubated for 2 hrs followed by sodium orthovanadate addition and measured after 15 mins by Western blot analysis. It counts as cell-based. (In general: A western blot detects proteins with antibodies after separation by electrophoresis.)

Series [2] in a line: Kinetic aqueous solubility of the compound in pH 7.4 phosphate buffered saline incubated for 24 hrs under shaking condition by HPLC analysis. It counts as physicochemical. The settings on record: read-out: Kinetic_solubility. Put shortly: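 Dry powder shaken 24 h at 25 °C in 0.1 M phosphate buffer, pH 7.4, then filtered through a 0.45 µm membrane. Concentration determined by HPLC against a standard of the compound in DMSO. Mean of three separate assays in triplicate.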

For series [3], the target named is T1, Tyrosine-protein kinase BTK. In words: Reversible inhibition of FAM-labeled peptide binding to full-length human N-terminal GST-tagged BTK (2 to 659 residues) expressed in baculovirus infected Sf21 insect cells at preincubated for 10 mins followed by FAM-labeled peptide addition and measured by off-chip mobility shift assay.
For series [4], the target named is Epidermal growth factor receptor (Homo sapiens, UniProt P00533). In words: Inhibition of recombinant human GST-tagged EGFR cytoplasmic domain (668 to 1210 residues) expressed in baculovirus expression system using Z'-lyte-labelled tyr-4 peptide as substrate measured after 1 hr by FRET assay. Put shortly:
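Z'-LYTE kinase assay. Compounds tested as 3-fold serial dilutions in aqueous solution containing 4% DMSO. Fluorescence read at 400 nm excitation and 445/520 nm emission. IC50 is the mean of ≥3 assays in triplicate.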

Series [5] concerns the target T2, Tyrosine-protein kinase ITK/TSK (Homo sapiens, UniProt Q08881).
T2 sequence (Q08881 whole entry): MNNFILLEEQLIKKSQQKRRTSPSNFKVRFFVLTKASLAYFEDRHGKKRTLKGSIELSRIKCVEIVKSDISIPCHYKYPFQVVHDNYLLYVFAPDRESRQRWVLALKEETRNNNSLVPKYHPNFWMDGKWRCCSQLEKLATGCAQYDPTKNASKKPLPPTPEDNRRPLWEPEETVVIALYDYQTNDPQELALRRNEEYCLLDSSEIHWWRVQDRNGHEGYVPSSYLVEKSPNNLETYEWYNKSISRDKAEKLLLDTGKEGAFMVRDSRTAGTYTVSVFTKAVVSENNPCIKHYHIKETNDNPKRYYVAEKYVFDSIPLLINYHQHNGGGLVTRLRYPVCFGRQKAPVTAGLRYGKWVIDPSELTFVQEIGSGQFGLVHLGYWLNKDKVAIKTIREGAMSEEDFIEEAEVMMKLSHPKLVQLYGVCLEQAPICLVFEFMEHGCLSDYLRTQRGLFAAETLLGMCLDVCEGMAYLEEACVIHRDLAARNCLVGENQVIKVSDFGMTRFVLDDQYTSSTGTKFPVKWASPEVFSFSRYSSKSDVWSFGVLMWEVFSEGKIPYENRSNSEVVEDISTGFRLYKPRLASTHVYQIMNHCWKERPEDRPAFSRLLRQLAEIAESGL
The series is described as follows: Inhibition of recombinant human ITK (352 to 617 residues) using myelin basic protein as substrate measured after 40 mins in presence of [gamma33P]ATP by scintillation counting analysis.

Series [6] can be described thus: Inhibition of recombinant mouse full-length BLK V421E mutant using poly(Glu, Tyr) 4:1 as substrate measured after 40 mins in presence of [gamma33P]ATP by scintillation counting analysis. Put shortly:
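Radiometric assay with BLK in 50 mM Tris pH 7.5, 0.1 mM EGTA, 0.1 mM Na3VO4, 0.1% mercaptoethanol, 0.1 mg/mL poly(Glu,Tyr) 4:1, 10 mM Mg acetate and [γ-33P]-ATP. Started with Mg/ATP at room temperature; 40 min. Stopped with 0.5% phosphoric acid, filtermat-spotted, washed, scintillation counted. Mean of ≥3 assays in triplicate.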

The species named for series [7] is Homo sapiens. In words: Selectivity ratio of IC50 for recombinant human N-terminal GST-fused TEC catalytic domain (359 to 631 residues) expressed in baculovirus expression system to IC50 for inhibition of FAM-labeled peptide binding to full-length human N-terminal GST-tagged BTK (2 to 659 residues) expressed in baculovirus infected Sf21 insect cells. A digest of the protocol: (§1)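 Ratio of kinase IC50 to BTK IC50. BTK measured by off-chip mobility shift: compound preincubated 10 min with BTK in 50 mM HEPES pH 7.5, 0.01% Brij-35, then FAM-labelled peptide and ATP added, 28 °C. Stopped with EDTA buffer; percent conversion fitted for IC50. Each panel kinase assayed in triplicate.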

The species entered for series [8] is Homo sapiens. In words: Selectivity ratio of IC50 for recombinant full-length human SRC to IC50 for inhibition of FAM-labeled peptide binding to full-length human N-terminal GST-tagged BTK (2 to 659 residues) expressed in baculovirus infected Sf21 insect cells. A digest of the protocol:
as §1

The species named for series [9] is Homo sapiens. The series is described as follows: Selectivity ratio of IC50 for human full-length recombinant YES to IC50 for inhibition of FAM-labeled peptide binding to full-length human N-terminal GST-tagged BTK (2 to 659 residues) expressed in baculovirus infected Sf21 insect cells. Put shortly: as §1
A short description of series [10]: Stability in human plasma assessed as parent compound remaining at 1 uM measured after 2 hrs by LC-MS/MS analysis. It counts as ADME, cell-free. The settings on record: read-out: Stability. A digest of the protocol: (§2)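 Compound at 1 µM initial concentration incubated 2 h at 37 °C in plasma. Quenched with 10 volumes of methanol containing internal standard, then centrifuged. Supernatant diluted with an equal volume of water and analysed by LC-MS/MS. Read-out is % parent remaining. Mean of three separate assays run in triplicate.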

A short description of series [11]: Stability in Beagle dog plasma assessed as parent compound remaining at 1 uM measured after 2 hrs by LC-MS/MS analysis. In kind it is ADME, cell-free, Canis lupus familiaris. The settings on record: read-out: Stability. Put shortly:
as §2

The nature of series [12]: Stability in monkey plasma assessed as parent compound remaining at 1 uM measured after 2 hrs by LC-MS/MS analysis. In kind it is ADME, cell-free, Macaca mulatta. Conditions: rhesus monkey, read-out: Stability. A digest of the protocol:
as §2

Series [13] in a line: Clearance in Sprague-Dawley rat at 2 mg/kg, iv by LC-MS/MS analysis. It counts as ADME, organism-based. The settings on record: in vivo. Put shortly: (§3)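 Male Sprague-Dawley rats (187-205 g, n=6 per route). IV group: 2 mg/kg by tail vein in 10% DMSO/90% PEG400, fed animals. Oral group: 5 mg/kg as a 0.5% methylcellulose suspension, fasted animals. Jugular cannula blood taken pre-dose and from 0.033 h (iv only) to 24 h. Plasma stored at -20 °C and analysed by LC-MS/MS.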

The nature of series [14]: Volume of distribution in Sprague-Dawley rat at 2 mg/kg, iv or 5 mg/kg, po by LC-MS/MS analysis. In kind it is ADME, organism-based. Conditions: in vivo. A digest of the protocol:
as §3

Series [15] can be described thus: Half life in Sprague-Dawley rat at 2 mg/kg, iv by LC-MS/MS analysis. In kind it is ADME, organism-based. Conditions: in vivo. A digest of the protocol: as §3
The nature of series [16]: Toxicity in complete freund's adjuvant-induced DBA/1 mouse arthritis model assessed as change in body weight at 10 mg/kg, po qd administered starting from 29 day post-CFA challenge and measured on day 29, 33, 36, 40 and 43. The settings on record: in vivo, 696 h. In kind it is organism-based. A digest of the protocol:
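CIA in male DBA/1 mice: intradermal bovine type II collagen in CFA on day 0, collagen II in IFA boost on day 20. Randomized on day 29 and given oral doses once daily (n=6 per group) alongside vehicle and naive groups. Body weights recorded over the study days.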

Series [17] has as its target Tyrosine-protein kinase BTK (Homo sapiens, UniProt Q06187, C481S). The series is described as follows: biochemical.

T1 sequence (Q06187 whole entry): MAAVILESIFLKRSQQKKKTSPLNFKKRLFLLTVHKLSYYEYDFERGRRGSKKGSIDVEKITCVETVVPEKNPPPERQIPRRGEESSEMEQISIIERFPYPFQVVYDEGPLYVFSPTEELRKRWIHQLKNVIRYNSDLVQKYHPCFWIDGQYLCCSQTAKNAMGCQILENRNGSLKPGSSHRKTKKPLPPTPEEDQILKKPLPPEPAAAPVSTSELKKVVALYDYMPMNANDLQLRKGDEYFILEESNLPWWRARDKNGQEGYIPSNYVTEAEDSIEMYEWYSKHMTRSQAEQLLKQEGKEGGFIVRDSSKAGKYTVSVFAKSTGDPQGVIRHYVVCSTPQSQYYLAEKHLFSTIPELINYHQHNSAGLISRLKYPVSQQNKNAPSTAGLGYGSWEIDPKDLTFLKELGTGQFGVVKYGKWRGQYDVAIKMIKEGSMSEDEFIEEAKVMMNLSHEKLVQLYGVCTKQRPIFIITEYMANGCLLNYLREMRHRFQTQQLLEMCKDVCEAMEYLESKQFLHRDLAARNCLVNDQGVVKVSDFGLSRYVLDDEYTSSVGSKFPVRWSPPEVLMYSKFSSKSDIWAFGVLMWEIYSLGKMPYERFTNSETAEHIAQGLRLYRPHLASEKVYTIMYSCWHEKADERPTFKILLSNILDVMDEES
Tyrosine-protein kinase BTK (Homo sapiens, UniProt Q06187, C481S), sequence (Q06187 whole entry C481S): as the sequence (Q06187 whole entry) above, with C481S counted along it
Epidermal growth factor receptor, sequence (P00533 whole entry, the tested form may be a part): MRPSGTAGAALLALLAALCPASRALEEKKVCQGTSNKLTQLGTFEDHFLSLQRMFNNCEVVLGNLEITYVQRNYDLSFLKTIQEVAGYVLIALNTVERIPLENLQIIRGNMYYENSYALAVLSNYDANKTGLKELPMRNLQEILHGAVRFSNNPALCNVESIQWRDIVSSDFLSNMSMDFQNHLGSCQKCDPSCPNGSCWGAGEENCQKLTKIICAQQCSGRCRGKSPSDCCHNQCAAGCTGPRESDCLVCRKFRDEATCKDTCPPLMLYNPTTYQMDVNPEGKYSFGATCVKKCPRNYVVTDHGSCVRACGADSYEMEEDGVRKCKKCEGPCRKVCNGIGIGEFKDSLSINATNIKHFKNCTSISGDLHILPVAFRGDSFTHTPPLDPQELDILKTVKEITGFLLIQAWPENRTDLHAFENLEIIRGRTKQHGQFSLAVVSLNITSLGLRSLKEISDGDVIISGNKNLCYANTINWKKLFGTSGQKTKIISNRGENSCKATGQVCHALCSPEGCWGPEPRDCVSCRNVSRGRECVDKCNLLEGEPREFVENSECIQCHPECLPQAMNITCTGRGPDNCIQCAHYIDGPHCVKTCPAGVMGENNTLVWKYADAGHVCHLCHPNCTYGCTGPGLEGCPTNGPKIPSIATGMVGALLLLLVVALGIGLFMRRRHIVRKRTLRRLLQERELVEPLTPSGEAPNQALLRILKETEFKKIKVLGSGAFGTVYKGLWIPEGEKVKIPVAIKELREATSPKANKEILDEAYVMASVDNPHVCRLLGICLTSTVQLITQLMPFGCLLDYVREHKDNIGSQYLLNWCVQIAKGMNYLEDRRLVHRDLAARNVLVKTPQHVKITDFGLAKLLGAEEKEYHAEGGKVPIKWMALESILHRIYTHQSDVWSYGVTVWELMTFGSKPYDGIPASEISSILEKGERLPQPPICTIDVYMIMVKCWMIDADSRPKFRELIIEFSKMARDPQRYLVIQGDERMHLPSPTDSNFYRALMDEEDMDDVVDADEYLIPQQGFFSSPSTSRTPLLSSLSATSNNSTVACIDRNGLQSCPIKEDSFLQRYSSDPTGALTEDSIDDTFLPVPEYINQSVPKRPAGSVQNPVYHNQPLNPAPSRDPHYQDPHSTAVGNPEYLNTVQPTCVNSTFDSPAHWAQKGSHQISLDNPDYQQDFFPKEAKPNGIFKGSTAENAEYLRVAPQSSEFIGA

In general, EC50 refers to the midpoint of the concentration-response curve. One may read the IC50 as the concentration needed to halve the response being measured. In general, clearance refers to the volume of plasma or blood freed of the substance per unit of time. What is called half-life is the time needed for the level to fall by half in the phase considered. In series [1], `COc1cc2cn[nH]c2cc1-c1ccc(F)c2c(N)c(C(N)=O)cnc12` showed an EC50 of 42.7 nM. Also, the solubility kinetic at 24 h in series [2] came out at 7.3 µg/mL (≈ 20.8 µM). The IC50 in series [3] was 5.3 nM; in series [4], over 2000 nM; in series [5], 307 nM; in [6], 150 nM; in [17], 39 nM. The figures for the Ratio IC50 in the series filed under Homo sapiens [7], in the series filed under Homo sapiens [8] and in the series filed under Homo sapiens [9] were 43, 170 and over 1000, respectively. Besides, the remaining at 2 h, 1 µM in series [10] turned out to be 93%; in series [11], 88%; in series [12] it was 88%. The compound further registered a clearance in [13] of 20.8 mL/min/kg. For the same compound, the Vd in [14] is 2.1 L/kg. In series [15], the half-life was 1.2 h. The Activity entry in series [16] was “Non-Toxic”.
